# Values joined by “and” are separate entries in the source; they are usually repeats but may differ in a detail not shown here. Identical values can stand only once. Like-named read-outs stand apart in the source and are kept apart here.
# Experiments:
# [1] = format: in vivo, Wistar rats; conditions: for mean Ke/p (RBC/plasma partition coefficient): mean (± SD) of all 12 rats, 1 and 4 h after i.p. treosulfan 500 mg/kg; for Cp: plasma; for Ce: red blood cells
# In short: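 Wistar rats, 10 weeks old (6 male, 6 female), received a single i.p. bolus of 500 mg/kg in sterile water (10 mL/kg), with ketamine/xylazine anaesthesia. K2EDTA cardiac blood was taken at 1 or 4 h and spun at 3645×g for 5 min at 20 °C. Plasma and RBC were acidified with citric acid; RBC were lysed by three freeze–thaw cycles. HPLC–MS/MS used codeine as internal standard. Ke/p = Ce/Cp.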
# [2] = format: in vitro ADME, rat; conditions: three freeze-thaw cycles, n = 3, range of means over QC levels
# In short: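 Freeze–thaw stability of quality-control samples prepared by spiking drug-free rat plasma and drug-free RBC lysate (from three freeze–thaw cycles) at treosulfan 5.5, 55 and 800 μM and S,S-EBDM 9.4 and 94 μM. Samples were processed like study samples and assayed by HPLC–MS/MS. Stability was taken as the final/initial concentration ratio and reported as the range of means across QC levels.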
# [3] = rat plasma; cited from earlier work
# [4] = treosulfan to S,S-EBDM; S,S-EBDM to (2S,3S)-1,2:3,4-diepoxybutane; cited from earlier work
# [5] = rat lungs; cited from earlier work
# [6] = individual female rats, 1 h after i.p. bolus treosulfan 500 mg/kg
# [7] = individual female rats, 4 h after i.p. bolus treosulfan 500 mg/kg
# [8] = individual male rats, 1 h after i.p. bolus treosulfan 500 mg/kg
# [9] = individual male rats, 4 h after i.p. bolus treosulfan 500 mg/kg
SMILES,mean Ke/p (RBC/plasma partition coefficient) [1],"Cp [1, 6]","Cp [1, 7]","Cp [1, 8]","Cp [1, 9]","Ce [1, 8]","Ce [1, 9]",Stability (final/initial concentration) ([2]; rat RBC lysate),Stability (final/initial concentration) ([2]; rat plasma),unbound fraction [3],t1/2 of nonenzymatic epoxidation [4] [h],tissue-to-plasma concentration ratio [5]
CS(=O)(=O)OC[C@H](O)[C@@H](O)COS(C)(=O)=O [Treosulfan],0.74 ± 0.12,1164 µM and 300 µM and 349 µM,113 µM and 83 µM,943 µM and 1189 µM and 28.8 µM,112 µM and 120 µM and 30 µM,704 µM and 779 µM and 24.2 µM,94 µM and 87 µM and 26 µM,85.8–104.8%,90.7–108.8%,≥ 0.94,1.5,about 0.8
"CS(=O)(=O)OC[C@H](O)[C@@H]1CO1 [S,S-EBDM, (2S,3S)-1,2-epoxy-3,4-butanediol 4-methanesulfonate]",0.60 ± 0.09,64 µM and 22 µM,5.6 µM and 6.2 µM,58 µM and 61 µM and 3.6 µM,8.4 µM and 5.5 µM,36 µM and 34 µM and 2.1 µM,6.7 µM and 3.5 µM,86.7–89.8%,88.3–89.4%,≥ 0.94,3.4,~0.6
